Data on 14 compounds can be found in ChEMBL document CHEMBL1828606, “Anticancer and radio-sensitizing evaluation of some new thiazolopyrane and thiazolopyranopyrimidine derivatives bearing a sulfonamide moiety” (Eur J Med Chem, 2011).

Experiment [1] concerns MCF7. The experiment in a line: Anticancer activity against human MCF7 cells assessed as viable cells at 25 uM after 48 hrs by SRB assay relative to control. The experiment is classed as functional. The method in brief: (§1)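 MCF7 human breast tumor cells seeded at 10⁴ cells/well and left 24 h to attach. Compounds dissolved in DMSO, added in replicate wells per concentration, 48 h at 37 °C under 5% CO₂. Cells fixed and stained 30 min with 0.4% (wt/vol) SRB in 1% acetic acid. Washed four times with 1% acetic acid, dye recovered in Tris-EDTA, read on an ELISA reader.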

For experiment [2], the system named is MCF7. The experiment can be described thus: Anticancer activity against human MCF7 cells assessed as viable cells at 50 uM after 48 hrs by SRB assay relative to control. The experiment is classed as functional. In outline: as §1
Experiment [3] has as its system MCF7. The experiment can be described thus: Anticancer activity against human MCF7 cells assessed as viable cells at 100 uM after 48 hrs by SRB assay relative to control. The experiment is classed as functional. The method in brief:
as §1
(The SRB assay estimates cell density from bound dye.)

Experiment [4] deals with MCF7. The experiment in a line: Anticancer activity against human MCF7 cells assessed as viable cells after 48 hrs by SRB assay. Particulars: MCF7, 48 h. The experiment is classed as functional, cell-based. In outline:
as §1

The test system of experiment [5] is MCF7. The experiment can be described thus: Anticancer activity against human MCF7 cells assessed as viable cells at 10 uM after 48 hrs by SRB assay relative to control. The experiment is classed as functional. In outline: as §1
In experiment [6] the test system is MCF7. The experiment can be described thus: Anticancer activity against 8 Gy gamma-irradiated human MCF7 cells assessed as viable cells after 48 hrs by SRB assay. The experiment is classed as functional, cell-based. Particulars: MCF7, light or radiation study. The method in brief:
as §1

The subject of experiment [7] is MCF7. The experiment can be described thus: Anticancer activity against 8 Gy gamma-irradiated human MCF7 cells assessed as viable cells after 48 hrs at 50 uM by SRB assay relative to control. The experiment is classed as functional. In outline:
as §1

Experiment [8] concerns MCF7. The experiment can be described thus: Anticancer activity against 8 Gy gamma-irradiated human MCF7 cells assessed as viable cells after 48 hrs at 25 uM by SRB assay relative to control. The experiment is classed as functional. In outline:
as §1

The subject of experiment [9] is MCF7. The experiment can be described thus: Anticancer activity against 8 Gy gamma-irradiated human MCF7 cells assessed as viable cells after 48 hrs at 10 uM by SRB assay relative to control. The experiment is classed as functional. In outline: as §1
Experiment [10] concerns MCF7. The experiment can be described thus: Anticancer activity against 8 Gy gamma-irradiated human MCF7 cells assessed as viable cells after 48 hrs at 100 uM by SRB assay relative to control. The experiment is classed as functional. The method in brief: as §1

Consider `CC(=O)NC1=C(C#N)C(c2ccc(Cl)cc2)c2sc(Nc3ccc(S(N)(=O)=O)cc3)nc2O1` (stereo not given), for which the “fold change (FC)” value in [1] is given as 0.447; in experiment [2] it was 0.183; in experiment [3], 0.252; in experiment [5], 0.801. In experiment [4], the IC50 (usually the midpoint of a concentration-inhibition curve) turned out to be 41.9 µM.

`N#CC1=C(/N=C/c2ccc(Cl)cc2)Oc2nc(Nc3ccc(S(N)(=O)=O)cc3)sc2C1c1ccc(Cl)cc1` (stereo not given): the IC50 in [6] worked out at 17 µM; in [4] it was 34.6 µM. For the same compound, the “fold change (FC)” value in experiment [1] is 0.24; in experiment [7], 0.143; in [2], 0.257; in experiment [3], 0.304; in experiment [8] it was 0.124; in experiment [9] it was 0.462. Also, the entries for the “fold change (FC)” value in [10] and in experiment [5] were 0.182 and 0.634, respectively.

For `Nc1nc(=O)[nH]c2c1C(c1ccc(Cl)cc1)c1sc(Nc3ccc(S(N)(=O)=O)cc3)nc1O2` (stereo not given), the “fold change (FC)” value in experiment [1] came out at 0.56; in [2] it was 0.265; in experiment [3], 0.654; in experiment [5], 0.9. Further, in experiment [4], the IC50 is 84.1 µM.

For `N#CC1=C(N)Oc2nc(Nc3ccc(S(N)(=O)=O)cc3)sc2C1c1ccc(Cl)cc1` (stereo not given), the IC50 in experiment [6] was 26.2 µM; in experiment [4], 39.4 µM. For the same compound, the “fold change (FC)” value in experiment [1] amounted to 0.36; in experiment [7], 0.062; in experiment [2], 0.168; in experiment [3] it was 0.214; in experiment [8], 0.203; in experiment [9], 0.706. Moreover, the “fold change (FC)” value in experiment [10] was determined as 0.097; in [5] it was 0.848.

With `Nc1nc(=S)[nH]c2c1C(c1ccc(Cl)cc1)c1sc(Nc3ccc(S(N)(=O)=O)cc3)nc1O2` (stereo not given), the “fold change (FC)” value in [1] turned out to be 0.639; in experiment [2], 0.241; in [3] it was 0.325; in experiment [5] it was 0.814. For the same compound, the IC50 in experiment [4] is 52.8 µM.

As for `N#CC1=C(/N=C/c2ccccc2)Oc2nc(Nc3ccc(S(N)(=O)=O)cc3)sc2C1c1ccc(Cl)cc1` (stereo not given), the “fold change (FC)” value in experiment [1] amounted to 0.206; in experiment [2], 0.295; in experiment [3], 0.324; in [5], 0.93. In addition, in [4], the IC50 amounted to 45.2 µM.

`N#CC1=C(NS(=O)(=O)c2ccccc2)Oc2nc(Nc3ccc(S(N)(=O)=O)cc3)sc2C1c1ccc(Cl)cc1` (stereo not given): the “fold change (FC)” value in experiment [1] worked out at 0.492; in [2], 0.239; in [3], 0.361; in experiment [5] it was 0.697. Also, the half-inhibitory concentration (IC50) in [4] stood at 47.5 µM.

Consider `N#CC1=C(NC(=O)CCl)Oc2nc(Nc3ccc(S(N)(=O)=O)cc3)sc2C1c1ccc(Cl)cc1` (stereo not given), for which the “fold change (FC)” value was found to be 0.531 in [1], 0.25 in [2], 0.252 in experiment [3] and 0.702 in experiment [5]. In addition, the IC50 in experiment [4] is 43.8 µM.

Take `NC(=O)C1=C(N)Oc2nc(Nc3ccc(S(N)(=O)=O)cc3)sc2C1c1ccc(Cl)cc1` (stereo not given): the “fold change (FC)” value in experiment [1] stood at 0.499; in experiment [2], 0.169; in experiment [3], 0.21; in experiment [5] it was 0.815. Also, the IC50 in experiment [4] was 41.8 µM.

For `Cc1ccc(S(=O)(=O)NC2=C(C#N)C(c3ccc(Cl)cc3)c3sc(Nc4ccc(S(N)(=O)=O)cc4)nc3O2)cc1` (stereo not given), the “fold change (FC)” value in experiment [1] came to 0.52; in experiment [2], 0.2; in experiment [3], 0.6; in [5], 0.92. Besides, the IC50 in experiment [4] is 71.7 µM.

Take `CC(=O)N(C(C)=O)C1=C(C#N)C(c2ccc(Cl)cc2)c2sc(Nc3ccc(S(N)(=O)=O)cc3)nc2O1` (stereo not given): the “fold change (FC)” value in [1] was determined as 0.511; in [2], 0.234; in experiment [3] it was 0.617; in [5] it was 0.913. The IC50 in experiment [4] came out at 74.3 µM.

For `N#CC1=C(NC(N)=O)Oc2nc(Nc3ccc(S(N)(=O)=O)cc3)sc2C1c1ccc(Cl)cc1` (stereo not given), the “fold change (FC)” value in experiment [1] is 0.717; in experiment [2] it was 0.309; in experiment [3], 0.228; in experiment [5], 0.701. The IC50 in [4] worked out at 49.8 µM.

`NS(=O)(=O)c1ccc(Nc2nc3c(s2)C(c2ccc(Cl)cc2)c2c(nc[nH]c2=O)O3)cc1` (stereo not given): the IC50 was determined as 28.4 µM in [6] and 41.6 µM in [4]. The “fold change (FC)” value in experiment [1] was determined as 0.515; in experiment [7], 0.06; in experiment [2], 0.204; in experiment [3] it was 0.175; in [8], 0.371; in experiment [9], 0.65. Also, the “fold change (FC)” value was determined as 0.04 in experiment [10] and 0.794 in [5].

In the case of `Nc1ncnc2c1C(c1ccc(Cl)cc1)c1sc(Nc3ccc(S(N)(=O)=O)cc3)nc1O2` (stereo not given), the IC50 in experiment [6] was 23.7 µM; in experiment [4], 35.8 µM. In addition, the “fold change (FC)” value in experiment [1] is 0.454; in experiment [7], 0.064; in experiment [2] it was 0.186; in [3], 0.207; in [8], 0.341; in [9], 0.504. Also, the “fold change (FC)” value in experiment [10] is 0.086; in [5], 0.62.
